Test [1] addresses T1, NAD-dependent protein deacetylase sirtuin-1 (Homo sapiens) (UniProt Q96EB6).
T1 sequence (whole entry): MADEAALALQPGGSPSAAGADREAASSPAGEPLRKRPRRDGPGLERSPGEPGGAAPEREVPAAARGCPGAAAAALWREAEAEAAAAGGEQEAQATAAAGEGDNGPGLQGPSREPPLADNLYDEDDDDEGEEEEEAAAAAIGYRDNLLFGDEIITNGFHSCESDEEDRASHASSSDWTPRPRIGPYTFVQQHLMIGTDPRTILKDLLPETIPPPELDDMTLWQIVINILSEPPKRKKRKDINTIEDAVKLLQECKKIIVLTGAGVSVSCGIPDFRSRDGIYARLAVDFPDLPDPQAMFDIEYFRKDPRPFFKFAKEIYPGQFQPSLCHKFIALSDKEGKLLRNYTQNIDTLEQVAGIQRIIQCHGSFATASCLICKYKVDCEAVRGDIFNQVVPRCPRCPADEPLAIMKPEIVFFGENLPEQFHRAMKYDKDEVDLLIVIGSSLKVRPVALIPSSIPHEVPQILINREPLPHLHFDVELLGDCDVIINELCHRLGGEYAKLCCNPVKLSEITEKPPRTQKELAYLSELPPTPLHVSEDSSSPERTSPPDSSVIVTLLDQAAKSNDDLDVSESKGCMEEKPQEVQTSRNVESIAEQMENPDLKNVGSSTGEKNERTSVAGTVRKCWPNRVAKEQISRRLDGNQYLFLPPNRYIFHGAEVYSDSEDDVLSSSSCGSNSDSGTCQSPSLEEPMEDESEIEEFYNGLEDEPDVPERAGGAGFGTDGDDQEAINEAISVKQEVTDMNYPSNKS
Nature of the test: Activation of SIRT1 expressed in HEK293 cells assessed as increase in NAD to NADH ratio at 20 uM after 12 hrs by NAD+/NADH assay.

For test [2], the target named is T1, NAD-dependent protein deacetylase sirtuin-1 (Homo sapiens). The experiment in a line: Activation of SIRT1 expressed in HEK293 cells assessed as reduction in p53 transcriptional activity at 10 uM incubated for 12 hrs by luciferase reporter gene assay. Type of test: cell-based. In a few lines: (§1)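 HEK293 cells in DMEM with 10% FBS, plated at 10^5 cells/well. After 24 h, PEI-transfected with PG13-luc (wt p53 sites), myc-p53, flag-SIRT1 and RSV-β-gal. Treated 24 h post-transfection for 12 h. Luciferase normalized to internal control. Triplicate experiments, mean ± SD.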
On the technique in general: In a reporter assay the amount or activity of a reporter protein is the signal.

For test [3] the target is unchanged. Nature of the test: Activation of SIRT1 expressed in HEK293 cells assessed as increase in enzyme deacetylation activity pre-incubated for 10 mins before addition of acetylated p53 peptide substrate and NAD+ by NAD+/NADH assay. Format: cell-based. In short, it runs like this: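 Cell-free SIRT1 (0.1 U/mL) with 10 μM NAD+ and 20 μM Ac-p53 peptide in Tris/Cl pH 8.0, NaCl, KCl, MgCl2, BSA buffer. Enzyme–compound premix 10 min at room temperature, then 6 h at ambient temperature. Stopped with NAD/NADH recycling enzyme mix containing 1 mM nicotinamide; absorbance read after 2 h. DMSO and no-enzyme controls.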

The target is the same in test [4]. The experiment in a line: Activation of SIRT1 expressed in HEK293 cells assessed as reduction in p53 transcriptional activity incubated for 12 hrs by luciferase reporter gene assay. Format: cell-based. In a few lines: as §1
Test [5] has the same target. The experiment in a line: Activation of SIRT1 expressed in HEK293 cells assessed as increase in enzyme deacetylation activity at 10 uM using acetylated p53 substrate and NAD+ by bioluminescence assay. Format: cell-based. In a few lines: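 Enzyme–compound premix 10 min, then substrate/NAD+ added and run 2 h. Quenched with LDH reagent containing nicotinamide for 1 h. Read by luciferase/FMN-oxidoreductase/decanal luminescence within 15 min. DMSO reaction as positive control, no-enzyme as blank.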

Our source for the Activity values is ChEMBL document CHEMBL2069229, “Terpenylated coumarins as SIRT1 activators isolated from Ailanthus altissima” (J Nat Prod, 2012).

Activity calls are given as the source filed them. The calls are words filed in the database; no cut-off is given here.

For `COc1cc2ccc(=O)oc2c(OC)c1OC/C=C(\C)CCC=C(C)C`, the values for the Activity in test [1], in test [3] and in test [4] were over 50%, “Dose-dependent effect” and “Dose-dependent effect”, respectively. In addition, the outcome in test [2] and in test [5] was Active.

With `COc1cc2ccc(=O)oc2c(OC)c1OC[C@@H](O)[C@](C)(O)CCC=C(C)C`, the values for the Activity in test [1], in test [3] and in test [4] were over 50%, “Dose-dependent effect” and “Dose-dependent effect”, respectively. Besides, the result in test [2] and in test [5] was Active.

On to `COc1cc2ccc(=O)oc2c(OC)c1OC[C@H](O)[C@@H](C)[C@@H]1O[C@H]1C=C(C)C`, for which the results for the Activity in test [1], in test [3] and in test [4] were over 50%, “Dose-dependent effect” and “Dose-dependent effect”, respectively. In addition, the result in test [2] and in test [5] was Active.

As for `COc1cc2ccc(=O)oc2c(OC)c1OC[C@@H](O)[C@](C)(O)CC[C@H]1OC1(C)C`, the Activity in test [1] is over 50%; in test [3] it was “Dose-dependent effect”; in test [4] it was “Dose-dependent effect”. Besides, the result in test [2] and in test [5] was Active.
